Screens as filed in PubChem BioAssay.
Most compounds without a hit are left out; they make up all but 2.3% or so of the library.
PPC-1+TRAIL kill: PPC-1 cancer cell killing with TRAIL present; PPC-1 cells + TRAIL, ATPLite viability luminescence; cell killing (% activity), % at 4 µM or 5 µM; 220,000 tested, 0.41% active; AID 1443;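 active = cell killing above 50% in the first pass at 4 µM, then a duplicate retest at 5 µM averaging 50% or more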
TRAIL sens C8: caspase-8 TRAIL sensitization; inhibition (viability loss, TRAIL sensitization), % at 10 µM; AID 624354; NB7+C8 cells + TRAIL, ATPlite viability luminescence; 360,000 tested, 1% active;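 active = compounds causing at least 50% loss of cell viability in the single-dose screen, relative to plate controls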
HSP90 inh: blocks HSP90-mediated luciferase refolding in reticulocyte lysate. Rabbit reticulocyte lysate, luciferase refolding luminescence, 3 h. inhibition, % at 5.6 µM. 290,000 tested, 0.91% active;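 active = inhibition above the screen-wide mean plus 3 SD, computed separately per campaign, cut at about 16% in these data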;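 also: inhibitors lower the luminescence because luciferase stays unfolded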
STAT3 inh: inhibitors of IL-6 induced STAT3 signaling | U3A cells, IL-6 STAT3-luciferase reporter, luminescence; host cell line lacks STAT1 | inhibition, % at 5.5 µM | 190,000 tested, 0.89% active;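 active = inhibition above the mean inhibition across all screened compounds plus 3 SD, cut at about 44% in these data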
STAT1 inh: inhibitors of IFN-gamma induced STAT1 signaling; inhibition, % at 5.5 µM; 200,000 tested, 0.35% active; AID 920; NIH 3T3 STAT1-luciferase reporter, luminescence;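 active = inhibition above a set limit, the mean inhibition across all tested compounds plus 3 SD, cut at about 34% in these data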
STAT3 act: STAT3 signaling activation; U3A cells, IL-6 STAT3-luciferase reporter, luminescence; 100% = signal with IL-6 EC80 alone; activation (% of control), % at 5.6 µM; 190,000 tested, 0.91% active; AID 871;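 active = activation above the screen-wide mean of compound activation plus 3 SD, cut at about 130% in these data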
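Material: STAT3-luciferase reporter U3A cells; Probe or stimulus: IL-6 (33 ng/mL); Incubation: compound pre-incubation 1 h before IL-6, then 6 h stimulation at 37 °C; Technique: luminescence from STAT3-driven luciferase reporter; Evaluation: % activation versus median of IL-6-stimulated wells; Controls: IL-6-only high control.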
HSP90 confirm: HSP90 inhibition, confirmation assay; shares compounds with HSP90 inh; rabbit reticulocyte lysate, luciferase refolding luminescence, 3 h; inhibition, % at 5.9 µM; 2,300 tested, 64% active; AID 1846; in the data active = inhibition above about 18%
FLuc counter: counter-screen for HSP90 inhibitors: inhibitors of firefly luciferase; purified native firefly luciferase, luminescence; shares compounds with HSP90 inh; AID 1847; 2,300 tested, 48% active; inhibition, % at 5.9 µM;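 active = inhibition above the mean inhibition of all tested sample wells plus 3 SD, cut at about 10% in these data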
Target sequence (P08659 whole entry, looked up): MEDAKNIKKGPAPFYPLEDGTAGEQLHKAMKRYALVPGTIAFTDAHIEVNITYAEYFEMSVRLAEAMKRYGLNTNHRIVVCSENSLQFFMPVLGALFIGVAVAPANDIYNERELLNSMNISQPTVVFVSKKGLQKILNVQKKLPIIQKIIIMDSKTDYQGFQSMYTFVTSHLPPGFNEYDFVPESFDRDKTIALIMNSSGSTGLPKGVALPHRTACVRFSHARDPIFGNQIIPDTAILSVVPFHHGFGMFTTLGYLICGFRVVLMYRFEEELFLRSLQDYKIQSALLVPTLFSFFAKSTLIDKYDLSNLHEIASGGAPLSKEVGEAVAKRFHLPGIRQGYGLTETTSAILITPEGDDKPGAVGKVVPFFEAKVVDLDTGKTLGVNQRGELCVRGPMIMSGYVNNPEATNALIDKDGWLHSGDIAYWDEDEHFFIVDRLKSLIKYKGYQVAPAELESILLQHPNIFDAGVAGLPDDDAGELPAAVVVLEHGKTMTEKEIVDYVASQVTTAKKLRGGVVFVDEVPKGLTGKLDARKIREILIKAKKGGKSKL
Hits are given with their value.

Results for O=C(c1cc(F)c(F)cc1Cl)N1CCN(CCc2ccccc2)CC1 ?
TRAIL sens C8: inactive; HSP90 inh: 38; HSP90 confirm: inactive; FLuc counter: inactive

What do the screens show for `CC(C)c1ccc2oc(-c3cc(N)ccc3O)nc2c1`?
PPC-1+TRAIL kill: inactive; TRAIL sens C8: 66; HSP90 inh: 46; STAT3 inh: inactive; STAT1 inh: inactive; STAT3 act: inactive; HSP90 confirm: 80; FLuc counter: 79

Results for O=C(O)c1cccc(N/N=C/c2ccc(OC(F)(F)F)cc2)c1 ?
TRAIL sens C8: inactive; HSP90 inh: 47; HSP90 confirm: 76; FLuc counter: 76

What do the screens show for `Cc1cc(Cl)c(S(=O)(=O)N/N=C/c2ccc3c(c2)OCO3)c(Cl)c1`?
PPC-1+TRAIL kill: inactive; TRAIL sens C8: inactive; HSP90 inh: inactive; STAT3 inh: inactive; STAT1 inh: inactive; STAT3 act: inactive

What do the screens show for `COc1cc(C(F)(F)F)c(C(=O)NCc2cccc(Cl)c2)cn1`?
PPC-1+TRAIL kill: inactive; TRAIL sens C8: inactive; HSP90 inh: inactive

What do the screens show for `Fc1cccc(/C=N/N=C/c2cccc(F)c2)c1`?
PPC-1+TRAIL kill: inactive; TRAIL sens C8: inactive; HSP90 inh: inactive; STAT3 inh: inactive; STAT1 inh: inactive; STAT3 act: inactive

What do the screens show for `Cn1cc(/C=C/C(=O)c2ccccc2)c2ccccc21`?
PPC-1+TRAIL kill: inactive; TRAIL sens C8: 60; HSP90 inh: 20; HSP90 confirm: 36; FLuc counter: 45

How did CC(=O)n1c2c(c3ccccc31)OC(N)=C(C#N)C2c1ccc(C(C)C)cc1 (centres undefined) do in these assays?
PPC-1+TRAIL kill: inactive; TRAIL sens C8: inactive; HSP90 inh: 20; STAT3 inh: inactive; STAT1 inh: inactive; STAT3 act: 165; HSP90 confirm: inactive; FLuc counter: 24

How did O=C(Nc1nc2ccc(Cl)cc2s1)c1ccco1 do in these assays?
PPC-1+TRAIL kill: inactive; TRAIL sens C8: inactive; HSP90 inh: inactive; STAT3 inh: inactive; STAT1 inh: inactive; STAT3 act: inactive

What do the screens show for `COc1ccc(OCC(O)CNS(=O)(=O)c2ccc(C)cc2)cc1` (centres undefined)?
PPC-1+TRAIL kill: inactive; TRAIL sens C8: inactive; HSP90 inh: inactive

How did COc1ccc(-c2cn3c(C)c(C(=O)Nc4cccc(C)n4)sc3n2)cc1 do in these assays?
PPC-1+TRAIL kill: inactive; TRAIL sens C8: inactive; HSP90 inh: 77; STAT3 inh: inactive; STAT1 inh: inactive; STAT3 act: inactive; HSP90 confirm: 73; FLuc counter: inactive

How did COc1ccc(-c2cc(C(=O)N3CCOCC3)no2)cc1 do in these assays?
TRAIL sens C8: 51.4; HSP90 inh: 37.0; HSP90 confirm: 50.0; FLuc counter: 32.3

What do the screens show for `Nc1c(Cl)cc(-c2csc(N3CCCC3c3nc4cc(Cl)c(N5CCCCC5)cc4n3CCOCCO)n2)cc1Cl` (centres undefined)?
TRAIL sens C8: inactive

What do the screens show for `CC(C)CCNC(=O)c1cccc(S(=O)(=O)N2CCc3ccccc32)c1`?
PPC-1+TRAIL kill: inactive; TRAIL sens C8: inactive; HSP90 inh: inactive; STAT3 inh: inactive; STAT1 inh: inactive; STAT3 act: inactive

How did Cc1ccc(C(=O)N/C(=C\c2sccc2C)C(=O)NCc2ccncc2)cc1 do in these assays?
PPC-1+TRAIL kill: inactive; TRAIL sens C8: inactive; HSP90 inh: inactive; STAT3 inh: inactive; STAT1 inh: inactive; STAT3 act: inactive

How did N#CCCN(Cc1cccnc1)C(=S)NCc1ccco1 do in these assays?
PPC-1+TRAIL kill: inactive; TRAIL sens C8: inactive; HSP90 inh: 61.5; STAT3 inh: inactive; STAT1 inh: inactive; STAT3 act: inactive; HSP90 confirm: inactive; FLuc counter: inactive

What do the screens show for `Cc1ccc(NC(=O)c2ccc(OCC3CCCO3)cc2)nc1` (centres undefined)?
TRAIL sens C8: inactive

Results for CNc1nc(-c2ccc3c(c2)CCN3C(=O)c2ccc(F)cc2)cs1 ?
PPC-1+TRAIL kill: inactive; TRAIL sens C8: inactive; HSP90 inh: 19; STAT3 inh: inactive; STAT1 inh: inactive; STAT3 act: inactive; HSP90 confirm: inactive; FLuc counter: inactive

What do the screens show for `CC(=O)Nc1ccc(C(=O)Nc2nc(-c3ccccn3)cs2)cc1`?
PPC-1+TRAIL kill: inactive; TRAIL sens C8: inactive; HSP90 inh: inactive; STAT3 inh: inactive; STAT1 inh: inactive; STAT3 act: inactive

Results for COc1ccc(NC(=S)Nc2ccc3nsnc3c2)cc1 ?
PPC-1+TRAIL kill: inactive; TRAIL sens C8: inactive; HSP90 inh: 43; STAT3 inh: inactive; STAT1 inh: inactive; STAT3 act: inactive; HSP90 confirm: inactive; FLuc counter: inactive

Results for O=C(COc1ccc(Cl)cc1Cl)Nc1cccc(-c2ccc(N3CCOCC3)nn2)c1 ?
TRAIL sens C8: inactive

How did Cc1ccc(C(=O)N/C(=C\c2sccc2C)C(=O)NCc2ccco2)cc1 do in these assays?
PPC-1+TRAIL kill: inactive; TRAIL sens C8: inactive; HSP90 inh: 25; STAT3 inh: inactive; STAT1 inh: inactive; STAT3 act: inactive; HSP90 confirm: inactive; FLuc counter: inactive

Results for COc1ccccc1C(=O)Nc1nc2ccccc2[nH]1 ?
TRAIL sens C8: 96; HSP90 inh: 98; HSP90 confirm: 97; FLuc counter: 92

What do the screens show for `CCCn1c(C)cc(C(=O)COC(=O)c2nccnc2N)c1C`?
PPC-1+TRAIL kill: inactive; TRAIL sens C8: inactive; HSP90 inh: 25; STAT3 inh: inactive; STAT1 inh: inactive; STAT3 act: inactive; HSP90 confirm: 40; FLuc counter: 57

What do the screens show for `COc1ccc(N(C)C(=O)Nc2ccc3nsnc3c2)cc1`?
PPC-1+TRAIL kill: inactive; TRAIL sens C8: inactive; HSP90 inh: 21; STAT3 inh: inactive; STAT1 inh: inactive; STAT3 act: inactive; HSP90 confirm: inactive; FLuc counter: inactive

What do the screens show for `CC1CCN(C(=O)c2cc(-c3ccc4c(c3)OCO4)on2)CC1`?
TRAIL sens C8: inactive; HSP90 inh: 20.3; HSP90 confirm: 39.1; FLuc counter: 28.2

What do the screens show for `COc1ccc(-c2cn3cc(C(=O)NN)ccc3n2)cc1`?
PPC-1+TRAIL kill: inactive; TRAIL sens C8: inactive; HSP90 inh: 43; STAT3 inh: inactive; STAT1 inh: inactive; STAT3 act: inactive; HSP90 confirm: 24; FLuc counter: inactive

Results for O=C(O)c1cccc(NS(=O)(=O)c2ccc(NC(=O)c3ccco3)cc2)c1 ?
PPC-1+TRAIL kill: inactive; TRAIL sens C8: inactive; HSP90 inh: inactive; STAT3 inh: inactive; STAT1 inh: inactive; STAT3 act: inactive

How did CCCC(=NC(C)CC)C1=C(O)CC(c2ccccc2)CC1=O (centres undefined) do in these assays?
TRAIL sens C8: inactive; HSP90 inh: 24; HSP90 confirm: inactive; FLuc counter: inactive

What do the screens show for `O=C(Cc1c(C(=O)O)[nH]c2ccc(Cl)cc12)Nc1ccc2c(c1)OCCO2`?
PPC-1+TRAIL kill: inactive; TRAIL sens C8: inactive; HSP90 inh: inactive; STAT3 inh: inactive; STAT1 inh: inactive; STAT3 act: inactive
